Results taken from ChEMBL document CHEMBL3396952, “Structural and biological evaluation of a novel series of benzimidazole inhibitors of Francisella tularensis enoyl-ACP reductase (FabI)” (Bioorg Med Chem Lett, 2015).
Converted amounts (≈) assume the structure as drawn.

How the values were obtained:
Staphylococcus aureus [1] = assay: Antimicrobial activity against methicillin-resistant Staphylococcus aureus ATCC 43300 measured after overnight incubation by microdilution method; format: functional
[2] = Inhibition of N-terminus His-tagged Francisella tularensis subsp. Tularensis Schu4 Fab1 expressed in Escherichia coli […] (DE3) cells assessed as conversion of crotonyl-CoA and NADH to butyryl-CoA and NAD+ preincubated for 30 mins by fluorescence analysis; design: species or system Francisella tularensis subsp. tularensis SCHU S4
Method in brief: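 Experimental Ki came from varying crotonyl-CoA against inhibitor concentration at saturating NADH (200 µM). Calculated Ki used Cheng-Prusoff, IC50 = Ki(1+[S]/Km), with [S]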

Escherichia coli [3] = assay: Antimicrobial activity against TolC-deficient Escherichia coli measured after overnight incubation by microdilution method; format: functional
Francisella tularensis = assay: Antimicrobial activity against Francisella tularensis Utah 112 measured after overnight incubation by microdilution method; format: functional
Escherichia coli [4] = assay: Antimicrobial activity against wild-type Escherichia coli BW25113 measured after overnight incubation by microdilution method; format: functional
Staphylococcus aureus [5] = assay: Antimicrobial activity against Staphylococcus aureus ATCC 29213 measured after overnight incubation by microdilution method; format: functional

Structure (SMILES) | MIC (Staphylococcus aureus [1]) [µg/mL] | IC50 [2] [nM] | MIC (Escherichia coli [3]) [µg/mL] | MIC (Francisella tularensis) [µg/mL] | MIC (Escherichia coli [4]) [µg/mL] | MIC (Staphylococcus aureus [5]) [µg/mL] | MBC (Staphylococcus aureus [1]) [µg/mL] | MBC (Staphylococcus aureus [5]) [µg/mL] | MBC (Escherichia coli [3]) [µg/mL] | MBC (Francisella tularensis) [µg/mL] | Ki [2] [nM]
Cc1cc2ncn(Cc3ccc(Cl)c(Cl)c3)c2cc1C | 50 (≈ 164 µM) | 300 | 6.25 (≈ 20.5 µM) | 7.8 (≈ 25.6 µM) | > 200 | – | – | – | – | – | –
Cc1cc2ncn(C(C)c3ccc(Cl)c(Cl)c3)c2cc1C (stereo not given) | 12.5 (≈ 39.2 µM) | 370 | 6.3 (≈ 19.7 µM) | > 12.5 | > 12.5 | 12.5 (≈ 39.2 µM) | – | – | – | – | –
CC(c1ccc(Cl)c(Cl)c1)n1cnc2cc3c(cc21)CCC3 (stereo not given) | 6.3 (≈ 19 µM) | 18 | 3.1 (≈ 9.36 µM) | 3.9 (≈ 11.8 µM) | > 12.5 | 5.5 (≈ 16.6 µM) | 12.5 (≈ 37.7 µM) | > 25 | 12.5 (≈ 37.7 µM) | 9.4 (≈ 28.4 µM) | –
CC(c1ccc(Cl)c(Cl)c1)n1cnc2cc3c(cc21)CCCC3 (stereo not given) | 3.1 (≈ 8.98 µM) | 14 | – | 3.1 (≈ 8.98 µM) | > 12.5 | 3.1 (≈ 8.98 µM) | 25 (≈ 72.4 µM) | 25 (≈ 72.4 µM) | 12.5 (≈ 36.2 µM) | 25 (≈ 72.4 µM) | –
CC(c1ccc(Cl)c(Cl)c1)n1cnc2cc3c(cc21)CC(C)(C)C3 (stereo not given) | 4.7 (≈ 13.1 µM) | 240 | > 12.5 | > 12.5 | > 12.5 | 4.7 (≈ 13.1 µM) | > 12.5 | > 12.5 | > 25 | – | –
CC(c1ccc(Cl)c(Cl)c1)n1cnc2cc3c(cc21)COC3 (stereo not given) | > 12.5 | 890 | > 12.5 | > 12.5 | > 12.5 | > 12.5 | – | – | – | – | –
COc1ccc(Cn2cnc3cc4c(cc32)CCC4)cc1C | > 12.5 | 5 | 12.5 (≈ 42.8 µM) | 5.5 (≈ 18.8 µM) | > 12.5 | > 12.5 | – | – | – | 12.5 (≈ 42.8 µM) | –
COc1ccc(Cn2cnc3cc4c(cc32)CCCC4)cc1C | 12.5 (≈ 40.8 µM) | 140 | 4.7 (≈ 15.3 µM) | 3.1 (≈ 10.1 µM) | > 12.5 | 6.3 (≈ 20.6 µM) | – | 25 (≈ 81.6 µM) | 9.4 (≈ 30.7 µM) | 6.3 (≈ 20.6 µM) | 130
COc1ccc(Cn2cnc3cc4c(cc32)CCCC4)cc1OC | > 12.5 | 1360 | > 12.5 | > 12.5 | > 12.5 | > 12.5 | – | – | – | – | 1430
c1cc2c(cc1Cn1cnc3cc4c(cc31)CCCC4)OCO2 | 6.3 (≈ 20.6 µM) | 320 | 9.4 (≈ 30.7 µM) | 4.7 (≈ 15.3 µM) | > 12.5 | 4.7 (≈ 15.3 µM) | > 25 | > 25 | 25 (≈ 81.6 µM) | 18.8 (≈ 61.4 µM) | 330
